This note sets out measurements from ChEMBL document CHEMBL1138065, “Novel selective inhibitors of neutral endopeptidase for the treatment of female sexual arousal disorder. Synthesis and activity of functionalized glutaramides” (J Med Chem, 2006).

The structures appear in SMILES notation. pIC50: −log10 of the molar value.

Series [1] addresses T1, Endothelin-converting enzyme 1 (Homo sapiens, UniProt P42892).
T1 sequence (P42892 whole entry): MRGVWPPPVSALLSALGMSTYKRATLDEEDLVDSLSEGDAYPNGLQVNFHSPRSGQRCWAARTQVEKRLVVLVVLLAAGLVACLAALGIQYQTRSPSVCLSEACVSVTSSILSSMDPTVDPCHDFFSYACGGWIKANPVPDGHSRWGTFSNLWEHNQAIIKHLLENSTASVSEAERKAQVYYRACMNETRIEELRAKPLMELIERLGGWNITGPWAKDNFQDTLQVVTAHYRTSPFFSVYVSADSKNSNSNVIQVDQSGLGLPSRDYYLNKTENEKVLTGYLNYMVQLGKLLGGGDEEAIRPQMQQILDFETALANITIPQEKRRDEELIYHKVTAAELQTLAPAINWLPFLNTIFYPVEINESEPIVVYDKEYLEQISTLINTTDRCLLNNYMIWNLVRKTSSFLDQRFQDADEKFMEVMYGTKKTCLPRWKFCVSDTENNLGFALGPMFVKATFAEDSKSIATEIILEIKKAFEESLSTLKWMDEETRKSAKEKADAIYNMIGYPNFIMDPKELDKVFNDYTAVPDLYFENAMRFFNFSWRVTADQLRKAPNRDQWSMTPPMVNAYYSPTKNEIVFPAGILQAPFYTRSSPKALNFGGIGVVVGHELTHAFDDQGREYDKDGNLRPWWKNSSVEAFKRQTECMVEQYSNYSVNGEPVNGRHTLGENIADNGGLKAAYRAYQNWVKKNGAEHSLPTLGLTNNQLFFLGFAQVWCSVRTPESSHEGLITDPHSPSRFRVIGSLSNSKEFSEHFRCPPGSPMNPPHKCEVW
The series can be described thus: Inhibition of human ECE1. In outline:
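Enzyme: recombinant human ECE-1 extracellular domain (aa 73-753), taken from the media of transiently transfected CHO cells. Assay in 100 mM HEPES-KOH pH 7.0/1% DMSO with 1 µM big ET-1, 1 h at 37 °C. Stopped with an equal volume of 10 mM EDTA. ET-1 formed was read by ELISA, with enzyme diluted to give OD ≈1.0. Inhibitors were tested at a range of concentrations as % inhibition.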

In series [2] the test system is Rattus norvegicus. Kind of series: Volume of distribution in male rat at 1 mg/kg, iv and po. It is filed as ADME, organism-based. Set-up: dose 1 mg/kg, route oral. The note with it: in vivo. In outline: (§1)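 Jugular-vein-cannulated rats got 1 mg/kg iv (tail vein) or po (gavage). Blood (0.2 mL) was drawn via the catheter into heparin tubes up to 24 h post-dose. Plasma was acidified with phosphoric acid and frozen, then extracted on C18 cartridges. Samples were quantified by LC-MS-MS with positive-ion MRM. Values are mean ± SD of three animals.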

The nature of series [3]: Half life in male rat at 1 mg/kg, iv and po. It is filed as ADME, organism-based. Details: dose 1 mg/kg, route oral. The note with it: in vivo. In outline:
as §1

Series [4] in a line: Apparent permeability from apical to basolateral side of the Caco-2 cell membrane at pH 7.4 at 25 uM. It is filed as ADME, cell-based. The note with it: human, Caco-2, pH 7.4. On the technique in general: Passage across Caco-2 layers is used to estimate intestinal permeability.
Series [5] is described as follows: Apparent permeability from basolateral to apical side of the Caco-2 cell membrane at pH 7.4 at 25 uM. It is filed as ADME, cell-based. The note with it: human, Caco-2, pH 7.4.
Series [6] can be described thus: Stability in human liver microsome at 1 uM in presence of 0.5 uM CYP. It is filed as ADME. The note with it: liver microsomes, read-out: Stability. In outline: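 Substrate disappearance in human liver microsomes, 1 µM compound, 0.5 µM CYP.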
On the technique in general: Microsomes from liver hold many membrane-bound enzymes, among them those of drug oxidation.

Series [7] can be described thus: Stability in rat liver microsome. The note with it: liver microsomes, read-out: Stability. It is filed as ADME.
Series [8] in a line: Tmax in male rat at 1 mg/kg, iv and po. It is filed as ADME, organism-based. Details: dose 1 mg/kg, route oral. The note with it: in vivo. In outline:
as §1

Series [9] in a line: Cmax in male rat at 1 mg/kg, iv and po. It is filed as ADME, organism-based. Details: dose 1 mg/kg, route oral. The note with it: in vivo. In outline:
as §1

Series [10] can be described thus: Percent of unbound ligand in male rat at 1 mg/kg, iv and po. It is filed as ADME, organism-based. Details: dose 1 mg/kg, route oral. The note with it: in vivo. In outline: (§2)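 Fraction unbound in rat plasma was measured at 1 µg/mL by equilibrium dialysis against isotonic Krebs-Ringer bicarbonate buffer, pH 7.4.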
Series [11] can be described thus: Oral bioavailability in male rat at 1 mg/kg, iv and po. The note with it: in vivo. It is filed as ADME, organism-based. In outline:
as §1

Series [12] concerns the target T2, Neprilysin (Oryctolagus cuniculus, UniProt P08049).
T2 sequence (P08049 whole entry): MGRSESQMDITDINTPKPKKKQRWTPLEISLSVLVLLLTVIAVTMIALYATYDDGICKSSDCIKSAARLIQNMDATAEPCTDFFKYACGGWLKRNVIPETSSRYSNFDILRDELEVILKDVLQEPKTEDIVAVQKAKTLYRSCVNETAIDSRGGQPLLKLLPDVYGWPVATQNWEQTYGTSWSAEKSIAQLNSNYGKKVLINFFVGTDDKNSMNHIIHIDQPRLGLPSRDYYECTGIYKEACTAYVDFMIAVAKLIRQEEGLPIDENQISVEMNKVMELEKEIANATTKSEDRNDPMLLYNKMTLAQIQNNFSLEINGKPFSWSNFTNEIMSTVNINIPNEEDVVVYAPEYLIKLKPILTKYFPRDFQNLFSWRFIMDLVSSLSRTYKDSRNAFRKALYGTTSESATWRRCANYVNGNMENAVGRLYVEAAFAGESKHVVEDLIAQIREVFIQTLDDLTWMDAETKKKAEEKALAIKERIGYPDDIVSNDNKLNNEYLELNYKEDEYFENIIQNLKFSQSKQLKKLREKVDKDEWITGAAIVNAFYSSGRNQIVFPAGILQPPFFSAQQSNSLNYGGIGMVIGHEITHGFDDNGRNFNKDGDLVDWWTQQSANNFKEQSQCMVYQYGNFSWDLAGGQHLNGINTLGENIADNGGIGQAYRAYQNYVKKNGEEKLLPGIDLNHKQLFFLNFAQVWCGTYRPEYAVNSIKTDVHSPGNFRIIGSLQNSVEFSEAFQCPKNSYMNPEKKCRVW
The series can be described thus: Inhibition of rabbit NEP. In outline:
(§3)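 Fluorogenic substrate o-aminobenzoyl-D-Arg-Arg-Leu-ethylenediamine-2,4-dinitrophenyl in 50 mM Tris·Cl pH 7.4 (inhibitor dilutions with 4% DMSO). Enzyme was diluted to ≤10% conversion; incubation 1 h at 37 °C, stopped with phosphoramidon. 10-point half-log dilution series, duplicate points.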

For series [13], the target named is T3, Neprilysin (Rattus norvegicus, UniProt P07861).
T3 sequence (P07861 whole entry): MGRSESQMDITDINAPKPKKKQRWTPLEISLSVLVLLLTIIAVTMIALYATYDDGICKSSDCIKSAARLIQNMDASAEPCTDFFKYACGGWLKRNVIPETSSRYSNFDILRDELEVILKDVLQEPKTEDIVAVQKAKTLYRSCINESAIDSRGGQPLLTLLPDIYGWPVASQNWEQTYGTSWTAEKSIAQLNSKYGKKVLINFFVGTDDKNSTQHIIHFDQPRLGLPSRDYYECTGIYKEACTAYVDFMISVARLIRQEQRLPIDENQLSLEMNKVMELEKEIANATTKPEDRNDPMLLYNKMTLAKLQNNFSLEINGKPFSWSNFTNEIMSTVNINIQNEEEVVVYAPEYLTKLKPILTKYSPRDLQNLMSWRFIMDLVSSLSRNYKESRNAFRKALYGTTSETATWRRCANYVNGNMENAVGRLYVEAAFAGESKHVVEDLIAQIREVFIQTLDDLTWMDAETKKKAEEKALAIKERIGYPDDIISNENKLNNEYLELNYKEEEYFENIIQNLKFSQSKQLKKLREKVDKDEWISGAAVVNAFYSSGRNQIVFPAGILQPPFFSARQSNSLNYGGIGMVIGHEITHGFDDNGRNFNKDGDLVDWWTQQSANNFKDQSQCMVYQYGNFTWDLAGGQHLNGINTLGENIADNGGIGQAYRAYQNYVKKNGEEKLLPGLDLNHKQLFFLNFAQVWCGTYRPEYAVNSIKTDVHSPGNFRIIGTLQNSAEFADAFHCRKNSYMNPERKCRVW
The series can be described thus: Inhibition of rat NEP. In outline:
as §3

The subject of series [14] is Rattus norvegicus. The series can be described thus: Volume of distribution in female rat at 1 mg/kg, iv and po. It is filed as ADME, organism-based. Details: dose 1 mg/kg, route oral. The note with it: in vivo. In outline: as §1
A short description of series [15]: Half life in female rat at 1 mg/kg, iv and po. It is filed as ADME, organism-based. Details: dose 1 mg/kg, route oral. The note with it: in vivo. In outline: as §1
A short description of series [16]: Tmax in female rat at 1 mg/kg, iv and po. It is filed as ADME, organism-based. Set-up: dose 1 mg/kg, route oral. The note with it: in vivo. In outline: as §1
Series [17] can be described thus: Cmax in female rat at 1 mg/kg, iv and po. It is filed as ADME, organism-based. Set-up: dose 1 mg/kg, route oral. The note with it: in vivo. In outline: as §1
Series [18] can be described thus: Percent of unbound ligand in female rat at 1 mg/kg, iv and po. It is filed as ADME, organism-based. Details: dose 1 mg/kg, route oral. The note with it: in vivo. In outline:
as §2

Series [19] can be described thus: Oral bioavailability in female rat at 1 mg/kg, iv and po. It is filed as ADME, organism-based. The note with it: in vivo. In outline:
as §1

Series [20] can be described thus: Lipophilicity, LogD at pH 7.4. It is filed as physicochemical. The note with it: buffer. In outline: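 Partition measured between 1-octanol and water at pH 7.4.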

As a reminder, the pIC50 is the IC50 on a negative log10 scale, so that one unit is a factor of ten. Lower therefore signals a large IC50. `CCC[C@@H](CC1(C(=O)NC2(CO)Cc3ccccc3C2)CCCC1)C(=O)O` gave a pIC50 in [1] below 5.52.

On to `CCC[C@@H](CC1(C(=O)Nc2nnc(CC)s2)CCCC1)C(=O)O`, for which the pIC50 in [1] was below 5.52.

What is called Papp A→B is how fast a substance crosses the layer from the apical side. As a reminder, the Papp B→A is the apparent permeability from the basolateral to the apical side of a cell layer. In general, Tmax refers to the time from dosing to the highest level. One may read the Cmax as the maximum level reached in the sampled fluid or tissue. In series [2], `CCC[C@H](CC1(C(=O)NC2(CO)Cc3ccccc3C2)CCCC1)C(=O)O` registered a Vdss of 4.7 L/kg. Also, the figures for the half-life in [3] and in series [7] were 1.5 h and above 2 h, respectively. Moreover, the Papp A→B at 25 µM in series [4] was 6 ×10⁻⁶ cm/s. Moreover, in series [5], the Papp B→A at 25 µM came out at 10 ×10⁻⁶ cm/s. For the same compound, the half-life at 1 µM in series [6] amounted to 1.03 h. This compound also showed a pIC50 in series [1] below 5.52. Also, the Tmax in [8] turned out to be 0.25 h. This compound also yielded a Cmax in [9] of 233 ng/mL. Further, the Fu in [10] was 24.3%. Also, the bioavailability in series [11] stood at 144%.

For `CCC[C@H](CC1(C(=O)Nc2nnc(C)s2)CCCC1)C(=O)O`, the Papp A→B at 25 µM in series [4] was below 1 ×10⁻⁶ cm/s. Also, the Papp B→A at 25 µM in series [5] was 2 ×10⁻⁶ cm/s. Moreover, the half-life at 1 µM in series [6] was above 2 h. Further, the pIC50 in series [1] is below 5.52.

Turning to `CCC[C@H](CC1(C(=O)Nc2nnc(CC)s2)CCCC1)C(=O)O`, the pIC50 was 7.99 in series [12], below 5.52 in series [1] and 7.84 in series [13]. Also, the results for the Vdss in series [2] and in series [14] were 0.4 L/kg and 0.9 L/kg, respectively. For the same compound, the half-life is 1.7 h in series [3], above 2 h in series [7] and 2.1 h in [15]. For the same compound, the Papp A→B at 25 µM in series [4] amounted to 9 ×10⁻⁶ cm/s. Further, the Papp B→A at 25 µM in series [5] came out at 14 ×10⁻⁶ cm/s. For the same compound, in [6], the half-life at 1 µM is above 2 h. Moreover, the Tmax in series [8] and in series [16] was 1 h each time. Besides, the Cmax was 1180 ng/mL in series [9] and 1460 ng/mL in [17]. For the same compound, the figures for the Fu in series [10] and in [18] were 10.6% and 13%, respectively. Besides, the bioavailability in [11] worked out at 103%; in series [19], 131%.

What is called logD is lipophilicity at a set pH, counting ionised and neutral species. For `CCCC(CC1(C(=O)Nc2nnc(C)s2)CCCC1)C(=O)O` (racemic), the logD in series [20] worked out at 0.1.

The compound `CCCC(CC1(C(=O)Nc2nnc(CC)s2)CCCC1)C(=O)O` (racemic) yielded a logD in [20] of 0.5.

`CCCC(CC1(C(=O)NC2(CO)Cc3ccccc3C2)CCCC1)C(=O)O` (racemic): in [2], the Vdss was determined as 3.9 L/kg. The same compound gave a half-life in series [3] of 2 h. Also, in series [20], the logD was found to be 1.1. Also, the Tmax in series [8] was 0.25 h. This compound also gave a Cmax in series [9] of 311 ng/mL. Moreover, in series [11], the bioavailability was found to be 108%.
